PPC-1+TRAIL kill: kills PPC-1 cancer cells in the presence of TRAIL; PPC-1 cells + TRAIL, ATPLite viability luminescence; cell killing (% activity), % at 4 µM or 5 µM; actives 0.41% (n = 220,000); AID 1443;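 active means cell killing above 50% in the first pass at 4 µM, then a duplicate retest at 5 µM averaging 50% or more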;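 further: plate controls were cells with TRAIL plus DMSO for no effect and medium-only wells lacking cells for full effect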
TRAIL sens C8: caspase-8 TRAIL sensitization; NB7+C8 cells + TRAIL, ATPlite viability luminescence; inhibition (viability loss, TRAIL sensitization), % at 10 µM; actives 1% (n = 360,000); AID 624354;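 active means compounds causing at least 50% loss of cell viability in the single-dose screen, relative to plate controls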
FLuc inhib CS: counter-screen for luciferase assay inhibitors: firefly luciferase inhibition. ATPLite firefly luciferase biochemical luminescence, 10 min. inhibition, % at 10 µM. actives 1.5% (n = 200,000). AID 1006;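 active means inhibition above about 50% when tested at 10 µM, limit read from the data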
Target sequence (P08659 whole entry, looked up): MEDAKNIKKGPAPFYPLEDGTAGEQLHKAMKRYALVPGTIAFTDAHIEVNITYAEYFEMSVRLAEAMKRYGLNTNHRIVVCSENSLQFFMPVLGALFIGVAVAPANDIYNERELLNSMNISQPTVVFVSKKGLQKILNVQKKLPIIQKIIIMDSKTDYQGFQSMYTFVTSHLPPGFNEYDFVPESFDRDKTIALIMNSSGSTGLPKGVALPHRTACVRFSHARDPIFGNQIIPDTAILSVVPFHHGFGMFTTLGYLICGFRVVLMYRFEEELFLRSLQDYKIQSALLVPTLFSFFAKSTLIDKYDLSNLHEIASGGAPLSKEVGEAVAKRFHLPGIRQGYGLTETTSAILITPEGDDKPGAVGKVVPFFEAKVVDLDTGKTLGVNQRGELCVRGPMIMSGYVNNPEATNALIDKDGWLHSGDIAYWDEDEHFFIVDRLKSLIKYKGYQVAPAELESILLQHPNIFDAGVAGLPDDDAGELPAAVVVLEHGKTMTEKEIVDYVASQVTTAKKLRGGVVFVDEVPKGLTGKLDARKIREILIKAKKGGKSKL
FLuc stim CS: affects firefly luciferase, flagging false hits in luciferase stimulation screens; P08659; ATPlite luciferase biochemical, luminescence, 10 min; 0 = ATP-free wells, 1 = DMSO control; activation factor at 10 µM; 200,000 tested, under 10 active; AID 1027;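 active means luciferase activation factor, scaled between plate controls, of at least 2 with compound at 10 µM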
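Material: Luciferase/luciferin reagent mix; Doses: test compounds dosed from 2 mM stocks in 100% DMSO; Schedule: 10 min incubation after luciferase reagent addition, room temperature; Measured by: luminescence from luciferase reaction; Read-out: luminescence gain marking luciferase activators.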
Numbers without * were called inactive; . = no result shown. In the library only some 1.5% were active in any assay of this set; here they are far more common.

SMILES	PPC-1+TRAIL kill	TRAIL sens C8	FLuc inhib CS	FLuc stim CS
CC(C(=O)c1ccc(Br)cc1)[n+]1cccc2ccccc21 (stereo unspecified)	.	8.9	.	.
COc1nc(-c2ccc(C)cc2)ccc1-c1noc(-c2ccco2)n1	3.3	4.4	-5.3	1.1
N#CC1(NC(=O)Cn2ncc(Cl)c(Cl)c2=O)CCCCC1	.	92.8*	.	.
Cc1cc(C(=O)COC(=O)c2ccc[nH]c2=O)c(C)n1-c1ccccc1F	41.7	58.6*	.	.
CCN(CC(=O)Nc1c(F)cccc1F)C(=O)c1ccc(COc2ccccc2)o1	.	5.0	.	.
COc1ccc2c(c1OC)C(=O)N(c1cccc(C)c1)C2	14.6	65.1*	84.5*	0.2
Cc1cccc(-n2ncc3c(NC(C)C)ncnc32)c1	31.0	66.4*	63.2*	0.4
CCOC(=O)c1ccc(N=c2sc(C(=O)OC)cc(=O)n2-c2ccc(C(=O)OCC)cc2)cc1	-4.1	64.7*	-10.8	1.1
COc1ccc(C2C(C(=O)N3CCN(c4ccccc4)CC3)c3ccccc3C(=O)N2C)cc1 (stereo unspecified)	43.0	59.0*	-9.8	1.1
CCOC(=O)c1cccc(NC(=O)/C=C/c2ccc3c(c2)OCO3)c1	33.4	85.3*	35.5	0.6
O=C(NCc1ccc2c(c1)OCO2)C(=O)NCC1OCCN1S(=O)(=O)c1ccccc1 (stereo unspecified)	.	4.8	.	.
CSc1ccc(Cl)c(C(=O)Nc2ccc(Cl)cn2)c1	14.0	18.4	-0.9	1
O=C(Nc1nc2c(s1)CCCC2)c1cccnc1	19.3	8.7	35.1	0.6
O=C(Nc1ccc(Cl)c(C(F)(F)F)c1)c1ccncc1	.	8.8	-0.1	1
NC(=O)c1ccccc1NC(=O)/C=C/c1cccc(Cl)c1	14.2	19.6	55.8*	0.4
COc1ccc(/C=C2\Oc3ccccc3C2=O)cc1	.	72.0*	.	.
CSc1nnc(NC(=O)c2ccc(S(=O)(=O)N(C)C)cc2)s1	20.7	39.5	60.5*	0.4
Cc1[nH]n(-c2ccccc2)c(=O)c1C=NCc1ccco1	9.1	.	28.3	0.7
CC(C)=C[C@H]1C[C@H](C)[C@H]2CC[C@H](C)c3c(O)c(O[C@H]4OC[C@H](O)[C@@H](O)[C@@H]4O)c(C)c1c32	.	9.9	.	.
CC(C)c1nnc(NC(=O)c2nc(S(=O)(=O)Cc3ccc(F)cc3)ncc2Cl)s1	.	94.4*	.	.
C/C(=N\NC(=O)c1cc(C(C)C)[nH]n1)c1ccco1	44.0	42.4	79.0*	0.2
C/C(=N\NC(=O)c1nn(C)c(C)c1Br)c1cccc(NC(=O)c2ccc(F)cc2)c1	36.2	52.9*	69.2*	0.3
Cc1sc(N)nc1-c1ccc2c(c1)OCCO2	.	-0.9	.	.
Cc1cc(C)n2[nH]c(=O)cc2n1	.	-2.5	.	.
CCN(CC)c1ccc(N)cc1	.	60.4*	.	.
SMILES	PPC-1+TRAIL kill	TRAIL sens C8	FLuc inhib CS	FLuc stim CS
COc1ncccc1-c1nnn(-c2ccc(F)cc2)n1	21.3	28.3	51.3*	0.5
N#Cc1c(N)n(C2OC(CO)C(O)C2O)c2ncnc(N)c12 (stereo unspecified)	.	44.5	.	.
Cc1cc(C)n(-c2nc(Nc3ccccc3C(F)(F)F)nc(-n3nc(C)cc3C)n2)n1	17.1	57.2*	-6.7	1.1
CN(C)c1ccc(Nc2nc(N)c3ccccc3n2)cc1	.	83.9*	.	.
CC(=O)c1cnc2cc(-c3ccccc3)nn2c1C	22.8	17.7	25.0	0.8
O=C(CCNC(=O)c1ccc(Br)cc1)NCc1ccccn1	.	-14.7	.	.
O=C(Nc1ccc(OCC(F)(F)C(F)F)c(C(F)(F)F)c1)c1ccccc1O	0.8	58.4*	3.1	1
C=CCNc1ncnc2c1cnn2-c1ccc(OC)cc1	41.2	25.3	59.0*	0.4
O=C(Nc1ccc2c(c1)OCO2)Nc1ccccn1	33.3	28.5	50.0*	0.5
Cc1ccc(C(=O)N/C(=C\c2ccc(-c3ccccc3[N+](=O)[O-])o2)C(=O)NCCCN(C)C)cc1	.	49.3*	.	.
CC1(Oc2cccc(C#N)c2)CCN(Cc2csc3ccccc23)C1 (stereo unspecified)	.	-8.0	.	.
CN(C)c1ccc(NC(=O)c2sc(SCC(=O)Nc3nccs3)nc2N)cc1	22.7	23.0	54.7*	0.5
COc1ccc(OCCC(=O)Nc2nccs2)cc1	-1.6	3.4	8.4	0.9
CC1=C(C(=O)Nc2ccccc2)C(c2ccc(C)cc2)N=C(Nc2nc3ccccc3o2)N1 (stereo unspecified)	7.9	49.8*	-7.2	1.1
CC1(C)CSC(C)(C)C(=O)N1	.	-2.3	.	.
C=Cn1cc(CNC[C@H]2O[C@@H](n3ccc(N)nc3=O)[C@H](O)[C@@H]2O)c(C)n1	.	-11.2	.	.
O=C(CCl)Nc1ccc(Oc2cnc3ccccc3n2)cc1	-18.7	92.8*	-4.9	1
CC(C)C(=O)Nc1cccc(C(=O)OCC(=O)c2ccc(Cl)cc2Cl)c1	20.2	15.5	53.7*	0.5
Cc1ccn2c(c1)nc(=S)n2C(=O)c1ccco1	71.4*	.	93.6*	0.1
Cc1ccc(C(=O)N/C(=C\c2ccc(-c3ccccc3[N+](=O)[O-])o2)C(=O)NCCN(C)C)cc1	.	53.5*	.	.
O=C1/C(=C/c2cccs2)SC(=S)N1CCCC(=O)N(CCO)c1ccccc1	.	3.0	.	.
CCCCNC1=CC(=O)C(=O)c2ccccc21	.	32.3	2.9	1
C=CCOc1ccccc1CNc1ccc2c(c1)OCCO2	39.0	58.7*	74.4*	0.3
N#Cc1cc2c(nc1SCC(=O)Nc1nccs1)CCCCC2	66.8*	58.5*	-3.7	1
O=C1N=C(N2CCN(c3ccccc3)CC2)S/C1=C\c1ccco1	29.4	0.8	60.6*	0.4
SMILES	PPC-1+TRAIL kill	TRAIL sens C8	FLuc inhib CS	FLuc stim CS
O=c1c2ccccc2oc2cc(C#CC3(O)CCCCC3)ccc12	.	79.0*	.	.
CN(CCCC(=O)N1CCCC(C(N)=O)C1)S(=O)(=O)c1ccc(F)cc1 (stereo unspecified)	.	-1.6	.	.
O=c1c2c(nc3cc(-c4ccc(F)cc4)[nH]n13)CCC2	33.6	26.5	51.0*	0.5
O=C(Nc1cccc(S(=O)(=O)N2CCCCC2)c1)c1cc(=O)[nH]c2ccccc12	.	-4.1	.	.
CCOc1ccc(NC(=S)NC(=O)c2c(Br)cnn2C)c([N+](=O)[O-])c1	31.6	21.8	64.1*	0.4
COc1ccccc1-c1cc2nc(-c3ccccc3)cc(N3CCN(C(=O)c4ccco4)CC3)n2n1	.	75.3*	.	.
CC(C)[C@H](NC(=O)c1ccco1)C(=O)N(C)Cc1ccc(C(F)(F)F)cc1	.	6.3	.	.
COc1ccc(CN(C)S(=O)(=O)c2ccc3c(c2)OCCO3)cc1	.	1.3	.	.
COC(=O)c1cc(-c2ccc3c(c2)OCO3)nc2ccccc12	19.7	-8.8	8.8	0.9
COc1ccccc1C=NNC(=O)NN=Cc1ccccc1OC	.	65.5*	.	.

Bioassay records as filed in PubChem BioAssay.
